{"source": "paper PMC6217529", "about": "(ACS Omega, 2018)", "key": {"[1]": {"system": "mice", "assay": "Edema inducing activity in mice foot pads", "format": "in vivo", "conditions": "up to 100 μg"}, "[2]": {"system": "platelets (PRP)", "assay": "Epinephrine-induced platelet aggregation in PRP", "format": "cell-based, human", "conditions": "agonist epinephrine", "method_in_brief": "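Platelet-rich plasma (PRP) and platelet-poor plasma (PPP) were prepared from fresh blood of healthy human donors, and PRP was adjusted with PPP to 3.1 × 10^8 platelets/mL at 37 °C. PRP was pre-incubated with test compound (10, 20 or 30 μg) in a 0.25 mL reaction volume. Aggregation was started with 5 μM epinephrine and traced on a dual-channel optical lumi-aggregometer. Inhibition % was plotted against dose, from three independent experiments.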"}, "[3]": {"system": "mice", "assay": "Hemorrhagic activity in mice, intradermal", "format": "in vivo", "conditions": "up to 100 μg"}}, "note": "“Also recorded” adds a separate entry of the source.", "data": [{"smiles": "Cn1c(-c2ccc(Br)s2)nc2cc(-c3nnc(-c4cc(-c5cc(F)cc(F)c5)nc5ccccc45)o3)ccc21", "note": "[8a, 2-(2-(5-Bromothiophen-2-yl)-1-methyl-1H-benzo[d]imidazol-5-yl)-5-(2-(3,5-difluorophenyl)quinolin-4-yl)-1,3,4-oxadiazole]", "values": [{"measurement": "edema in experimental mice (in words)", "setting": "[1]", "value": "anti-edema; also recorded: active in preventing hemorrhage and edema"}, {"measurement": "ability to inhibit epinephrine-induced platelet aggregation (in words)", "setting": "[2]", "value": "able to inhibit the epinephrine-induced platelet aggregation"}, {"measurement": "hemorrhage in experimental mice (in words)", "setting": "[3]", "value": "anti-hemorrhagic"}]}, {"smiles": "Cn1c(-c2ccc(Br)s2)nc2cc(-c3nnc(-c4cc(-c5ccc(Cl)cc5Cl)nc5ccccc45)o3)ccc21", "note": "[8d, 2-(2-(5-Bromothiophen-2-yl)-1-methyl-1H-benzo[d]imidazol-5-yl)-5-(2-(2,4-dichlorophenyl)quinolin-4-yl)-1,3,4-oxadiazole]", "values": [{"measurement": "edema in experimental mice (in words)", "setting": "[1]", "value": "anti-edema; also recorded: active in preventing hemorrhage and edema"}, {"measurement": "ability to inhibit epinephrine-induced platelet aggregation (in words)", "setting": "[2]", "value": "but not the 8d sample"}, {"measurement": "hemorrhage in experimental mice (in words)", "setting": "[3]", "value": "anti-hemorrhagic"}]}]}
